Measured values as given in ChEMBL document CHEMBL4706654, “Novel cyanothiouracil and cyanothiocytosine derivatives as concentration-dependent selective inhibitors of U87MG glioblastomas: Adenosine receptor binding and potent PDE4 inhibition” (Eur J Med Chem, 2021).

Key:
[1] = target: 3',5'-cyclic-AMP phosphodiesterase 4B (Homo sapiens, UniProt Q07343); assay: Inhibition of recombinant human PDE4B using […] as substrate measured after 90 mins by colorimetric assay
In short: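 Recombinant human PDE4 was incubated with 0.5 μM 5′-cGMP plus 5′-nucleotidase for 90 min at 30°C. The reaction was stopped with termination buffer for 20 min at room temperature, and released phosphate was read at OD 620 nm. IC50 was determined from 6 inhibitor concentrations. Compound stocks were in DMSO (less than 1%), with at least triplicate runs, mean ± SD.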

[2] = tested on: U-87 MG; assay: Antiproliferative activity against human U-87 MG cells assessed as cell viability at 10 uM measured after 24 to 48 hrs by MTT assay relative to control; format: functional, U-87MG ATCC; details: time 24-48 hrs, read-out: Activity
In short: (§1)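 Cells seeded per well 24 h before treatment: HEK293 at 5.10^4, MCF7 at 4.10^4, U87MG at 10^5. Compounds were dissolved in DMSO (less than 1%) and diluted in DMEM, then incubated 24 and 48 h. Cells were washed with D-PBS and given MTT (from a 5 mg/mL stock) for 4 h, dissolved in DMSO, read at 540 nm. % viability = sample/control absorbance ×100. At least three independent experiments.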

[3] = tested on: HEK293; assay: Cytotoxicity against HEK293 cells assessed as reduction in cell viability measured after 24 to 48 hrs by MTT assay; format: cell-based; details: Homo sapiens; in short: as §1
[4] = tested on: U-87 MG; assay: Antiproliferative activity against human U-87 MG cells assessed as reduction in cell viability measured after 24 to 48 hrs by MTT assay; format: functional, cell-based, U-87MG ATCC; in short: as §1
[5] = target: T1, Adenosine receptor A1 (Homo sapiens) (UniProt P30542); assay: Displacement of [3H]DPCPX from recombinant human A1 adenosine receptor expressed in CHO cell membranes at 1 uM measured after 60 mins by liquid scintillation counting method relative to control; details: Membrane
T1 sequence (whole entry): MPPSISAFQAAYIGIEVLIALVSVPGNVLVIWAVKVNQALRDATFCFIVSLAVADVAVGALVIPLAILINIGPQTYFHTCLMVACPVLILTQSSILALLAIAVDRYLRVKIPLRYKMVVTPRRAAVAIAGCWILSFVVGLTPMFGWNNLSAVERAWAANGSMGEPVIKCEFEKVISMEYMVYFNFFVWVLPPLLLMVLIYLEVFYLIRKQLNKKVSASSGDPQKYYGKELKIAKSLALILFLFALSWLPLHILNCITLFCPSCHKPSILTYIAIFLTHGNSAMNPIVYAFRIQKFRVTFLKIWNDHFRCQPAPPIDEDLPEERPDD
In short: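 Membranes from CHO cells expressing recombinant hA1 (40 μg/tube) were incubated with 2 nM [3H]DPCPX and test compound at 1 μM in 50 mM Tris-HCl (pH 7.4, 10 mM MgCl2) for 60 min at 25°C. Bound radioligand was separated by GF/B filtration and counted by liquid scintillation. Results are given as percent inhibition of specific binding.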

[6] = tested on: MCF7; assay: Antiproliferative activity against human MCF7 cells assessed as reduction in cell viability measured after 24 to 48 hrs by MTT assay; format: functional, cell-based; in short: as §1
[7] = tested on: U-87 MG; assay: Antiproliferative activity against human U-87 MG cells assessed as cell viability at 100 uM measured after 24 to 48 hrs by MTT assay relative to control; format: functional, U-87MG ATCC; details: time 24-48 hrs, read-out: Activity; in short: as §1
[8] = tested on: U-87 MG; assay: Antiproliferative activity against human U-87 MG cells assessed as cell viability at 50 uM measured after 24 to 48 hrs by MTT assay relative to control; format: functional, U-87MG ATCC; details: time 24-48 hrs, read-out: Activity; in short: as §1
[9] = tested on: U-87 MG; assay: Antiproliferative activity against human U-87 MG cells assessed as cell viability at 5 uM measured after 24 to 48 hrs by MTT assay relative to control; format: functional, U-87MG ATCC; details: time 24-48 hrs, read-out: Activity; in short: as §1
[10] = target: Adenosine receptor A2a (Homo sapiens) (UniProt P29274); assay: Displacement of [3H]ZM241385 from recombinant human A2A adenosine receptor expressed in HEK293 cell membranes at 1 uM measured after 60 mins by liquid scintillation counting method relative to control; details: Membrane
Sequence of Adenosine receptor A2a (Homo sapiens) (P29274 whole entry): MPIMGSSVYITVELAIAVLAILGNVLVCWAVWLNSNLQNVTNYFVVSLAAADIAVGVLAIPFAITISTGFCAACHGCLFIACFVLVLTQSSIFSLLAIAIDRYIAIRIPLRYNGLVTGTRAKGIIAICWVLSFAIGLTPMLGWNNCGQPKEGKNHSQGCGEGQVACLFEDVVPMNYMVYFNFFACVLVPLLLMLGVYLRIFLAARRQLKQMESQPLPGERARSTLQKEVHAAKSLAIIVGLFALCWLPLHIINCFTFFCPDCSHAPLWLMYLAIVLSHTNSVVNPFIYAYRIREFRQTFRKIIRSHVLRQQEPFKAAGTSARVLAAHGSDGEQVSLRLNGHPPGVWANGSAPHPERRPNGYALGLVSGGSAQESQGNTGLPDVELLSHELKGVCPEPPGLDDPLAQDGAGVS
In short: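 HEK293 membranes expressing hA2A (20 μg/tube) were incubated with 15 nM [3H]ZM241385 and 1 μM test compound for 60 min at 25°C in 50 mM Tris-HCl, pH 7.4, 10 mM MgCl2. The reaction was stopped by GF/B filtration, followed by scintillation counting. Read-out was percent inhibition of specific binding.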

[11] = (§2) Cytotoxicity against HEK293 cells assessed as cell viability at 100 uM measured after 24 to 48 hrs by MTT assay relative to control; format: cell-based; details: human, HEK293 cells, time 24-48 hrs, read-out: Activity; in short: as §1
[12] = target: T2, Adenosine receptor A2b (Homo sapiens) (UniProt P29275); assay: Displacement of [3H]ZM241385 from A2B adenosine receptor (unknown origin) at 1 uM measured after 60 mins by liquid scintillation counting method relative to control
T2 sequence (whole entry): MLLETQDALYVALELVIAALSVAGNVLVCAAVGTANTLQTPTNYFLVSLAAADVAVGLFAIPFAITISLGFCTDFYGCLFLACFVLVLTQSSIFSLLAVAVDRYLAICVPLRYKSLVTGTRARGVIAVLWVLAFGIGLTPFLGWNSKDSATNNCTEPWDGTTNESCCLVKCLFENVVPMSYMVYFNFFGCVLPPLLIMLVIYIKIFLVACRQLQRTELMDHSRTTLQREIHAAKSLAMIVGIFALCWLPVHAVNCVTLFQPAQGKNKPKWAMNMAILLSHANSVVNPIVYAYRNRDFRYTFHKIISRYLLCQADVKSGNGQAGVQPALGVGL

[13] = tested on: HEK293; assay: as §2; format: cell-based; details: human, hek293, 100 µM, time 24-48 hrs; in short: as §1
[14] = target: T2, Adenosine receptor A2b (Homo sapiens); assay: Displacement of [3H]ZM241385 from A2B adenosine receptor (unknown origin) at 10 uM measured after 60 mins by liquid scintillation counting method relative to control

Sequence of 3',5'-cyclic-AMP phosphodiesterase 4B (Q07343 whole entry): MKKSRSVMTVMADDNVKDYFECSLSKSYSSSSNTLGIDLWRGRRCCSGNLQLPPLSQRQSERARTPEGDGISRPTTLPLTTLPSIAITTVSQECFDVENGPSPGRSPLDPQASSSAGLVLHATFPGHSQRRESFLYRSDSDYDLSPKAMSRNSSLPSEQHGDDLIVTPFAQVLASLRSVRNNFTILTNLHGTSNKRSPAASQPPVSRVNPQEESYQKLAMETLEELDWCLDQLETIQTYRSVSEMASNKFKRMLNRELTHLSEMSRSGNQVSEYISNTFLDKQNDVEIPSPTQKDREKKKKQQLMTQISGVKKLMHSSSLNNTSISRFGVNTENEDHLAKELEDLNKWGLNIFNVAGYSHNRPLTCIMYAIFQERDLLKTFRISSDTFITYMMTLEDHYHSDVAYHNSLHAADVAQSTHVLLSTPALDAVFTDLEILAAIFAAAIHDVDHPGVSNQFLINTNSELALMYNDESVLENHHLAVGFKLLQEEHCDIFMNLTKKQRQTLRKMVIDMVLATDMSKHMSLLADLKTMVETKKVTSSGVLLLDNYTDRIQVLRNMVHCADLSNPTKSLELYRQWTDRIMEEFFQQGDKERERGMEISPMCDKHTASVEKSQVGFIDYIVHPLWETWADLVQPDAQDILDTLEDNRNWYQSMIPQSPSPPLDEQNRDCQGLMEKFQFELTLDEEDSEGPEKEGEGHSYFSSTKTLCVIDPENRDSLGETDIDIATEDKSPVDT

IC50 [1] [µM] | IC50 [4] [µM] | inhibition [5] [%] | IC50 [6] [µM] | inhibition [10] [%] | inhibition [12] [%] | inhibition [14] [%] | Structure (SMILES) | viability at 10 µM [2] [%] | IC50 [3] [µM] | viability at 100 µM [7] [%] | viability at 50 µM [8] [%] | viability at 5 µM [9] [%] | viability at 100 µM [11] [%] | Activity [13] [%]
> 100 | 15.3 | 10 | 63.7 | 12 | – | – | COc1ccc(-c2nc(SCC(=O)c3sc(-c4ccccc4)nc3C)[nH]c(=O)c2C#N)cc1OC | 69.8 | 91.8 | 6.48 | 21.4 | 80.8 | – | –
17.1 | 12.5 | 2.5 | 24 | 8.5 | – | – | COc1ccc(-c2nc(C)c(C(=O)CSc3nc(-c4ccc(OC)c(OC)c4)c(C#N)c(=O)[nH]3)s2)cc1 | 57.6 | 23.3 | 5.39 | 22.2 | 81.2 | – | –
11.2 | 8.54 | -2.8 | 72.1 | -2.6 | – | – | COc1ccc(-c2nc(C)c(C(=O)CSc3nc(N)c(C#N)c(-c4ccccc4)n3)s2)cc1 | 57.8 | – | 5.25 | 16.5 | 61.8 | – | > 50

Further lines, the compound ahead of its results:

Structure (SMILES) | IC50 [1] [µM] | IC50 [4] [µM] | inhibition [5] [%] | IC50 [6] [µM] | inhibition [10] [%] | inhibition [12] [%] | inhibition [14] [%] | viability at 10 µM [2] [%] | IC50 [3] [µM] | viability at 100 µM [7] [%] | viability at 50 µM [8] [%] | viability at 5 µM [9] [%] | viability at 100 µM [11] [%] | Activity [13] [%]
COc1ccc(-c2nc(SCC(=O)c3sc(-c4ccccc4)nc3C)nc(N)c2C#N)cc1 | 33.1 | 14 | -4.6 | 27.2 | 0.8 | – | – | 60.8 | – | 17.2 | 33.8 | 68.8 | > 50 | –
COc1ccc(-c2nc(C)c(C(=O)CSc3nc(N)c(C#N)c(-c4ccc(OC)cc4)n3)s2)cc1 | 3.15 | 1.56 | 9 | 24.3 | – | 18 | 49 | 28.7 | – | 0.26 | 13 | 35.6 | – | > 50
Cc1nc(-c2ccc(Cl)cc2)sc1C(=O)CSc1nc(N)c(C#N)c(-c2ccc(Cl)cc2)n1 | 24.1 | 3.42 | -3.7 | 12.5 | 1.8 | – | – | 37.3 | 73 | 1.65 | 15.5 | 46.1 | – | –
Cc1nc(-c2ccc(Cl)cc2)sc1C(=O)CSc1nc(N)c(C#N)c(-c2ccccc2)n1 | 22.1 | 11.4 | 8.7 | 25.2 | -1.4 | – | – | 67.9 | – | 4.59 | 15.2 | 71.1 | > 50 | –
